ChEMBL document CHEMBL5653631, “A Potent and Selective ULK1 Inhibitor Suppresses Autophagy and Sensitizes Cancer Cells to Nutrient Stress” (iScience, 2018)

Legend:
[1] = molecular target: MAP kinase-interacting serine/threonine-protein kinase 2 (Homo sapiens, UniProt Q9HBH9); test: Inhibition of human recombinant MNK2 at 500 nM related to control ULK1
[2] = molecular target: Tyrosine-protein kinase Fgr (Homo sapiens) (UniProt P09769); test: Inhibition of human recombinant FGR at 500 nM related to control ULK1
Tyrosine-protein kinase Fgr (Homo sapiens), sequence (P09769 2-529 limits assumed): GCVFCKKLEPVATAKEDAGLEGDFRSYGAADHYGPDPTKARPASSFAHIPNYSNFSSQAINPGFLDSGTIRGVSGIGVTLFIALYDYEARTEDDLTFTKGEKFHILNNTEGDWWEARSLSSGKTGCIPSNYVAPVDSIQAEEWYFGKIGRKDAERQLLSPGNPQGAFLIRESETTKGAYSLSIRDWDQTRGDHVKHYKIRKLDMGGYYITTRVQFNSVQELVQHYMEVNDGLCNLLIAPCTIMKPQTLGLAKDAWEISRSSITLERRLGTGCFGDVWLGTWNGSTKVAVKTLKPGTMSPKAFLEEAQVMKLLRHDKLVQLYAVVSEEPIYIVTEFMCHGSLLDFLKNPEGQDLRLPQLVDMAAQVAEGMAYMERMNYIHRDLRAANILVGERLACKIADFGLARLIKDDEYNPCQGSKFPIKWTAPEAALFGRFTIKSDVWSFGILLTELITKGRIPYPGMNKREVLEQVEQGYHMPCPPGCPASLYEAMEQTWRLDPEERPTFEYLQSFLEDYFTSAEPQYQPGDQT

[3] = molecular target: Activated CDC42 kinase 1 (Homo sapiens) (UniProt Q07912); test: Inhibition of human recombinant ACK at 500 nM in presence of ATP by radiometric assay relative to control
Activated CDC42 kinase 1 (Homo sapiens), sequence (Q07912 whole entry, looked up): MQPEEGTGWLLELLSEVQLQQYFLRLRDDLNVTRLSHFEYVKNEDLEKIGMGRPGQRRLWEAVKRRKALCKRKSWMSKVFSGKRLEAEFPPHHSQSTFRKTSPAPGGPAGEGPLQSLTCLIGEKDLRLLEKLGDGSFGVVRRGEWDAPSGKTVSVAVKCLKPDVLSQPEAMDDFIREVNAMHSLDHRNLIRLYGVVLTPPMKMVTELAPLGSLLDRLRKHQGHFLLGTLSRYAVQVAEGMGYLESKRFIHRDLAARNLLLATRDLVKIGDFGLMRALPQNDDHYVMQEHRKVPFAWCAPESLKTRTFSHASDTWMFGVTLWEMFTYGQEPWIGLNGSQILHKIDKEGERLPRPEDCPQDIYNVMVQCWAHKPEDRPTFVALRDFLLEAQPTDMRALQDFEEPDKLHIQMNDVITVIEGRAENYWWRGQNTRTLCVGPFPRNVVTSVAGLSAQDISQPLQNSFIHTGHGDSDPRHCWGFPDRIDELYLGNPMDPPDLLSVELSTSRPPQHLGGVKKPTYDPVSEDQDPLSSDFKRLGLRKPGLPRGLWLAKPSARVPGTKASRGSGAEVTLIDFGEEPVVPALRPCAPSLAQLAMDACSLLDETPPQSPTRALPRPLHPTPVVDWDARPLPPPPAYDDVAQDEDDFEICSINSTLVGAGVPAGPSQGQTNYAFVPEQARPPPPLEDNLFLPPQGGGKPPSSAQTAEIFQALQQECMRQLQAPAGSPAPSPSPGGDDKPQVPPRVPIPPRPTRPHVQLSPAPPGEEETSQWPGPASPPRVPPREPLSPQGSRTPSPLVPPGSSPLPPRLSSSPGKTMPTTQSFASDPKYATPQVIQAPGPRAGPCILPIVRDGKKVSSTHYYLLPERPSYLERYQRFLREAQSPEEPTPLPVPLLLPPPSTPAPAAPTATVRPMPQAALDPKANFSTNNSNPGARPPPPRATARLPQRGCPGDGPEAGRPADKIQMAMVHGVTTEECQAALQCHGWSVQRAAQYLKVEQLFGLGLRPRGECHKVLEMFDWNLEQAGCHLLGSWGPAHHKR
Outline: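 Panel of 327 recombinant human kinases in radiometric activity assays, each screened in duplicate at a single inhibitor concentration; percent activity remaining relative to vehicle control, percent inhibition taken as 100 minus activity remaining.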

[4] = molecular target: T1, Serine/threonine-protein kinase ULK3 (Homo sapiens) (UniProt Q6PHR2); test: Inhibition of human recombinant ULK3 at 500 nM related to control ULK1
T1 sequence (whole entry): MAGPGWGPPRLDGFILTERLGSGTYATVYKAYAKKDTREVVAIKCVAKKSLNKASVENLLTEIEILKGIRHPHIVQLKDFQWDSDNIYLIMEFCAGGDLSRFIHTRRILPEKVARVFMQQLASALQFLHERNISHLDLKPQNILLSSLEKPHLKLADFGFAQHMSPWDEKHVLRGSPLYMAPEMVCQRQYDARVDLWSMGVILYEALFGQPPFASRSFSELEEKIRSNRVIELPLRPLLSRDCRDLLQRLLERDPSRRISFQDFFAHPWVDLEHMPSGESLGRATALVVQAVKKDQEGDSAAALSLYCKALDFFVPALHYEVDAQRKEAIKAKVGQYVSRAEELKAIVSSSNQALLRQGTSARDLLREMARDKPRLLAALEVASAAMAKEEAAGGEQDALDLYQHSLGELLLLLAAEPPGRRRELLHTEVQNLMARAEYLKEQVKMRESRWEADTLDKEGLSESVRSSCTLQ

[5] = molecular target: T2, MAP kinase-activated protein kinase 5 (Homo sapiens) (UniProt Q8IW41); test: Inhibition of human recombinant MAPKAPK5 at 500 nM in presence of ATP by radiometric assay relative to control
T2 sequence (whole entry): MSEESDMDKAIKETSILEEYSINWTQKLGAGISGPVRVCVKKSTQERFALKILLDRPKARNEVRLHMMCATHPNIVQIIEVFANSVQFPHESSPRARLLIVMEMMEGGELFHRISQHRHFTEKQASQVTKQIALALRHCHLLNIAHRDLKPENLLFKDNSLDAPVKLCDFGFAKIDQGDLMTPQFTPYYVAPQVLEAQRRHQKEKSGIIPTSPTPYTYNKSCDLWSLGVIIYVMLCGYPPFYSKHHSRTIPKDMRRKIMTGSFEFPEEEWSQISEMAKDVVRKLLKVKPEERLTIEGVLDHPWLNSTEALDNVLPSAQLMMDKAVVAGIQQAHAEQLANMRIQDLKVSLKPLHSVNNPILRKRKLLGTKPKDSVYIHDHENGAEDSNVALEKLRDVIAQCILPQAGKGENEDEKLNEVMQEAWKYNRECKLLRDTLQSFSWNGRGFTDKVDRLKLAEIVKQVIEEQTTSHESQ

[6] = molecular target: Dual specificity protein kinase CLK2 (Homo sapiens) (UniProt P49760); test: Inhibition of human recombinant CLK2 at 500 nM in presence of ATP by radiometric assay relative to control
Dual specificity protein kinase CLK2 (Homo sapiens), sequence (P49760 whole entry, looked up): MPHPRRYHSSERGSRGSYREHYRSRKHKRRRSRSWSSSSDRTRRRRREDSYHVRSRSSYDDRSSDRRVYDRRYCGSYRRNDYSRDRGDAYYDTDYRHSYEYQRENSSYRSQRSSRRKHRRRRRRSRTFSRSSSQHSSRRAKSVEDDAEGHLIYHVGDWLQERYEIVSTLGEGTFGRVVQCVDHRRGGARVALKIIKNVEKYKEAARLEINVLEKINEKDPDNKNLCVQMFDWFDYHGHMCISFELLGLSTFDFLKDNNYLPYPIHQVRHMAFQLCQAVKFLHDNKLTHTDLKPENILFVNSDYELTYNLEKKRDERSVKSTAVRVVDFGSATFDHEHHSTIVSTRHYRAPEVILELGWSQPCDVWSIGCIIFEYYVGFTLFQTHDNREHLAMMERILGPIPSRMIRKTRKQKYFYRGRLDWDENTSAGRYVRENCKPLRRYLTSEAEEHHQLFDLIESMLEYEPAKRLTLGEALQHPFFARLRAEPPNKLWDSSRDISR

[7] = molecular target: T3, Receptor-interacting serine/threonine-protein kinase 1 (Homo sapiens) (UniProt Q13546); test: Inhibition of human recombinant RIPK1 at 15 nM in presence of ATP by radiometric assay relative to control
T3 sequence (whole entry): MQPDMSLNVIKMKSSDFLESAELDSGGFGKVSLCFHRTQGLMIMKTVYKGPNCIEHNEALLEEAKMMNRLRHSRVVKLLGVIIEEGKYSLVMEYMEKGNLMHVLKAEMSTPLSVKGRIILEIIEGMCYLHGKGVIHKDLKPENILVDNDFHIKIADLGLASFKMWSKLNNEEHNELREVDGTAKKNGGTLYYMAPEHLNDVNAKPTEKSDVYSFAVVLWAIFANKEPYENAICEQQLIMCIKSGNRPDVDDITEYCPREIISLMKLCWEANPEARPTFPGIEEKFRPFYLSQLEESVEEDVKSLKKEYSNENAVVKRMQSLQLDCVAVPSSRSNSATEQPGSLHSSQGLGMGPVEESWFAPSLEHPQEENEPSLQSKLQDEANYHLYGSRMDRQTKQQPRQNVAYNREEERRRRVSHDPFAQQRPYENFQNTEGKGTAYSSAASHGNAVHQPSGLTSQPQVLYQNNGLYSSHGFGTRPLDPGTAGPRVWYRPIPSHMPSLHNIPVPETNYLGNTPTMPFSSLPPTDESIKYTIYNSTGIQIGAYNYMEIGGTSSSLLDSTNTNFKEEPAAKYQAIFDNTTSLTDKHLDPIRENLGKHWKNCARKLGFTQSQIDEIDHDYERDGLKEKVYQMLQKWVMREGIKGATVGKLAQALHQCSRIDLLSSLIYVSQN

[8] = molecular target: Ribosomal protein S6 kinase alpha-5 (Homo sapiens) (UniProt O75582); test: Inhibition of human recombinant MSK1 at 15 nM in presence of ATP by radiometric assay relative to control
Ribosomal protein S6 kinase alpha-5 (Homo sapiens), sequence (O75582 whole entry, looked up): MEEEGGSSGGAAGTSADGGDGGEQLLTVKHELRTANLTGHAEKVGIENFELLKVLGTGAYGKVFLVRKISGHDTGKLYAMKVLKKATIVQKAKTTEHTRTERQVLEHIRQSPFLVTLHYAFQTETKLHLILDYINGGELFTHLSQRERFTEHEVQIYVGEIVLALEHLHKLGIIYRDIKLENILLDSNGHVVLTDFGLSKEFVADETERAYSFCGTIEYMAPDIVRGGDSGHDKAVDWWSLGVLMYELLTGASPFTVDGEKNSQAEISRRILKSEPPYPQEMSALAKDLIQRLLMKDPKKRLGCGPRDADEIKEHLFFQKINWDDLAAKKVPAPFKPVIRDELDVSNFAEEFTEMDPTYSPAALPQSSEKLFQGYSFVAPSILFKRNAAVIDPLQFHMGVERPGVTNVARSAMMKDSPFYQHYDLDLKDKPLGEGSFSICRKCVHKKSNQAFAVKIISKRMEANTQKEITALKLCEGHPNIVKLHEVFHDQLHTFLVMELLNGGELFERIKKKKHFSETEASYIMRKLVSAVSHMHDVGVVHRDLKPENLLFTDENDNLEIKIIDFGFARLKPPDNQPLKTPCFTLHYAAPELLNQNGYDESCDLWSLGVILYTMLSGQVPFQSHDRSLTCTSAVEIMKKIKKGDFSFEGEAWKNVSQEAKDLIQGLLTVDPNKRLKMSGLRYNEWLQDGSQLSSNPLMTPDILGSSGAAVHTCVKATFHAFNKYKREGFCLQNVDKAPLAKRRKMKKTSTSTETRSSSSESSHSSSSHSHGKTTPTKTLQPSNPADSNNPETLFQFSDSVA

[9] = molecular target: G protein-coupled receptor kinase 5 (Homo sapiens) (UniProt P34947); test: Inhibition of human recombinant GPRK5 at 40 nM related to control ULK1
G protein-coupled receptor kinase 5 (Homo sapiens), sequence (P34947 whole entry, looked up): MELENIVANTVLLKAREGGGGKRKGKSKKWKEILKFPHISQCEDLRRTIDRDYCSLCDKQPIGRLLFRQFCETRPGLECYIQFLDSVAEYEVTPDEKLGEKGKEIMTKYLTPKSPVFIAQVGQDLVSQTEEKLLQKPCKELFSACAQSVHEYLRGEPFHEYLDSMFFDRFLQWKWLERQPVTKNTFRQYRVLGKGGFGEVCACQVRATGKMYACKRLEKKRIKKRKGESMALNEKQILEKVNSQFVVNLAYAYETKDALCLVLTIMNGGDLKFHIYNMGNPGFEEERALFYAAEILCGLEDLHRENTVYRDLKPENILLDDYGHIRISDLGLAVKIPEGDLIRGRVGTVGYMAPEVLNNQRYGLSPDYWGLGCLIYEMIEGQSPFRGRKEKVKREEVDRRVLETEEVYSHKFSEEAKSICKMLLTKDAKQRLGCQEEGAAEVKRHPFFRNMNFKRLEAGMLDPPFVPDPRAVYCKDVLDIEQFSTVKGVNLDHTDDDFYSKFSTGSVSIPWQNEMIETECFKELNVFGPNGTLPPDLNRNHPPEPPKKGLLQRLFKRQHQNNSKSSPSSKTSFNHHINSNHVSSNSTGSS

[10] = molecular target: Calcium/calmodulin-dependent protein kinase type 1B (Homo sapiens) (UniProt Q6P2M8); test: Inhibition of human recombinant CaMK1b at 40 nM related to control ULK1
Calcium/calmodulin-dependent protein kinase type 1B (Homo sapiens), sequence (Q6P2M8 whole entry): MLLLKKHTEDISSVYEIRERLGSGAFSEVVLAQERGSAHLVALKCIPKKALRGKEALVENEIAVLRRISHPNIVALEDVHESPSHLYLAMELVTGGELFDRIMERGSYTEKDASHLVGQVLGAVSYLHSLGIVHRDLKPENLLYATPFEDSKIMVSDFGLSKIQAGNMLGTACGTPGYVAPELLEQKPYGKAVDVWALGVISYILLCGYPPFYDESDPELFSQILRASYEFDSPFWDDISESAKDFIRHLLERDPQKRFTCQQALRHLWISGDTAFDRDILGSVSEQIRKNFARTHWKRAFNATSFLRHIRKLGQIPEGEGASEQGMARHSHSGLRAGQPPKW

MAP kinase-interacting serine/threonine-protein kinase 2, sequence (Q9HBH9 whole entry, looked up): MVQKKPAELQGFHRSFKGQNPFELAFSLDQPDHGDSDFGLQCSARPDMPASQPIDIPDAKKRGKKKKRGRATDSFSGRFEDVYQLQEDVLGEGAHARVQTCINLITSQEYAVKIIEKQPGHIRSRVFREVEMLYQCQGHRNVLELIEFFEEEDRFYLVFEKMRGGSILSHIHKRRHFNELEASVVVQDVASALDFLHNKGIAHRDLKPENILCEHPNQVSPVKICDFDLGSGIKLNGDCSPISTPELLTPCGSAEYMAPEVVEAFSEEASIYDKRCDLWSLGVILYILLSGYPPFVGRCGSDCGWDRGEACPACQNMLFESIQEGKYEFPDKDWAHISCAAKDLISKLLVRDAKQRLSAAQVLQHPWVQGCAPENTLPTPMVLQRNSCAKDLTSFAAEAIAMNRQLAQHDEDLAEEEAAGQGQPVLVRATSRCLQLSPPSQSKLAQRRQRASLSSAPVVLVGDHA

`CNC(=O)c1ccccc1Oc1nc(Nc2cc(OC)c(OC)c(OC)c2)ncc1Br` showed a fold change (FC) [1] of 0.03, a fold change (FC) [2] of 0.11 and an inhibition [3] of 31%. It also gave a fold change (FC) [4] of 1.14, an inhibition [5] of 0% and an inhibition [6] of 7%.

With `CC(C)[C@H](NC(=O)c1cc(-c2cnn3cc(-c4ccc(OCCN5CCCCC5)cc4)cnc23)cs1)C(F)(F)F` the inhibition [7] was 1% and the inhibition [8] was 2%.

`O=C(N[C@@H](C1CC1)C(F)(F)F)c1cc(-c2cnn3cc(-c4ccc(F)cc4)cnc23)cs1` showed a fold change (FC) [9] of 0.01 and a fold change (FC) [10] of 0.
